The nature of data set [1]: Aqueous solubility of the compound in pure water by HPLC analysis. Format: physicochemical. Summed up:
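Solubility was measured in pure water by HPLC on a C18 column using acetonitrile–water 60/40 (v/v) at 1.0 mL/min, with detection at 254 nm, in triplicate.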

Data set [2] concerns HCT-116. The data set can be described thus: Antiproliferative activity against human HCT116 cells at 10 uM after 72 hrs by MTT assay. It is filed as functional, cell-based.
The next data set deals with A549. As to the kind of experiment: Antiproliferative activity against human A549 cells at 10 uM after 72 hrs by MTT assay. Format: functional, cell-based.
Another data set has as its system K562. The data set can be described thus: Antiproliferative activity against human K562 cells at 10 uM after 72 hrs by MTT assay. It is filed as functional, cell-based.
The subject of data set [3] is HCT-116. As to the kind of experiment: Antitumor activity against human HCT116 cells xenografted in BALB/c nude mouse assessed as reduction in tumor weight at 5 mg/kg, ip administered daily for 21 days. Format: functional. Further details: scale not given: the % may be the effect or the level left. Summed up: (§1)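 Male BALB/c nude mice, 3–5 weeks old, received 1×10^7 HCT-116 cells subcutaneously. Once tumors reached about 75 mm³, mice were randomized to groups of 8 and given 5 mg/kg intraperitoneally once daily for 21 days. Body weight was followed over time. At sacrifice, tumors were weighed, and inhibition (%) = (Wcontrol − Wtreated)/Wcontrol × 100. Data are mean ± SD.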

For data set [4], the system named is HCT-116. As to the kind of experiment: Antiproliferative activity against human HCT116 cells after 72 hrs by MTT assay. It is filed as functional, cell-based. Conditions: HCT-116, 72 h.
The next data set relates to HCT-8. As to the kind of experiment: Antiproliferative activity against human HCT8 cells after 72 hrs by MTT assay. Format: functional, cell-based. Conditions: HCT-8, 72 h. Summed up: (§2)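 Cells were cultured overnight in RPMI 1640 + 10% FBS, then treated in triplicate with vehicle or compound across the indicated concentrations for 72 h. MTT was added for the final 4 h, formazan was dissolved in DMSO, and absorbance was read at 570 nm. Inhibition rate = (1 − OD treated/OD control) × 100%, and the IC50 was derived from it.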

The nature of data set [5]: Aqueous solubility of the compound in PBS buffer at pH 5 by HPLC analysis. It is filed as physicochemical.
The subject of a further data set is HT-29. As to the kind of experiment: Antiproliferative activity against human HT-29 cells after 72 hrs by MTT assay. The conditions noted are these: HT-29, 72 h. Format: functional, cell-based. Summed up: as §2
Data set [6] in a line: Cytotoxicity against human CCD-841 cells assessed as reduction in cell viability after 72 hrs by MTT assay. Conditions: CCD-841, 72 h. It is filed as cell-based. Summed up: as §2
Data set [7] concerns HCT-116. The data set can be described thus: Induction of intracellular ROS generation in human HCT116 cells at 10 uM after 3 hrs by DCFH-DA-dye based fluorescence microscopy. Format: functional, cell-based. Summed up: (§3)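 Cells were treated in triplicate with 10 µM compound or with vehicle DMSO (0.1%, v/v) for 3 h. Intracellular ROS was detected with a fluorescent probe, the legend citing DCFH-DA and the methods citing dihydroethidium (300/610 nm). Signals were read on a fluorescence microplate reader and imaged by fluorescence microscopy.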

Data set [8] can be described thus: Induction of intracellular ROS generation in human CCD-841 cells at 10 uM after 3 hrs by DCFH-DA-dye based fluorescence microscopy. Format: cell-based. Summed up:
as §3

Data set [9] deals with Mus musculus. As to the kind of experiment: Toxicity in nude BALB/c mouse xenografted with human HCT116 cells assessed as effect on liver size at 5 mg/kg, ip administered daily for 21 days. It is filed as organism-based. Conditions: in vivo, 504 h. Summed up: (§4)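 HCT-116 xenografts (1×10^7 cells s.c.) were grown in male BALB/c nude mice, 3–5 weeks old, to about 75 mm³. Mice (n = 8 per group) then received 5 mg/kg i.p. daily for 21 days. Liver, kidney, lung and heart were examined for size and morphology against vehicle-treated controls.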

Data set [10] deals with Mus musculus. As to the kind of experiment: Toxicity in nude BALB/c mouse xenografted with human HCT116 cells assessed as effect on liver morphology at 5 mg/kg, ip administered daily for 21 days. It is filed as organism-based. Conditions: in vivo, 504 h. Summed up:
as §4

Data set [11] deals with Mus musculus. The data set can be described thus: Toxicity in nude BALB/c mouse xenografted with human HCT116 cells assessed as effect on kidney size at 5 mg/kg, ip administered daily for 21 days. Format: organism-based. The conditions noted are these: in vivo, 504 h. Summed up: as §4
Data set [12] has as its system Mus musculus. As to the kind of experiment: Toxicity in nude BALB/c mouse xenografted with human HCT116 cells assessed as effect on kidney morphology at 5 mg/kg, ip administered daily for 21 days. Format: organism-based. Conditions: in vivo, 504 h. Summed up: as §4
The test system of data set [13] is Mus musculus. As to the kind of experiment: Toxicity in nude BALB/c mouse xenografted with human HCT116 cells assessed as effect on lung size at 5 mg/kg, ip administered daily for 21 days. It is filed as organism-based. The conditions noted are these: in vivo, 504 h. Summed up: as §4
The test system of data set [14] is Mus musculus. The data set can be described thus: Toxicity in nude BALB/c mouse xenografted with human HCT116 cells assessed as effect on lung morphology at 5 mg/kg, ip administered daily for 21 days. It is filed as organism-based. The conditions noted are these: in vivo, 504 h. Summed up: as §4
Data set [15] deals with Mus musculus. As to the kind of experiment: Toxicity in nude BALB/c mouse xenografted with human HCT116 cells assessed as effect on heart size at 5 mg/kg, ip administered daily for 21 days. It is filed as organism-based. The conditions noted are these: in vivo, 504 h. Summed up: as §4
Data set [16] relates to Mus musculus. As to the kind of experiment: Toxicity in nude BALB/c mouse xenografted with human HCT116 cells assessed as effect on heart morphology at 5 mg/kg, ip administered daily for 21 days. Format: organism-based. Conditions: in vivo, 504 h. Summed up: as §4
For data set [17], the system named is Mus musculus. The data set can be described thus: Toxicity in nude BALB/c mouse xenografted with human HCT116 cells assessed as reduction in body weight at 5 mg/kg, ip administered daily for 21 days. Format: organism-based. The conditions noted are these: in vivo, 504 h. Summed up: as §1

SMILES strings stand for the structures. pIC50: −log10 of the molar value. ≈ marks a conversion by molar mass, not a printed value. Calls of active or inactive are those of the source. No cut-off for these calls is given here.

In turn, `COc1cc(/C=C/C(=O)N2CCC=CC2=O)cc(OC)c1OC` [PIPLARTINE] gave a solubility in data set [1] of 0.00163 mg/mL (≈ 5.14 µM). Also, the result in the data set with HCT-116 [2], with A549 and with K562 was Active. For the same compound, the Activity in the data set on HCT-116 [3] is on record as 53%.

In data set [1], `Cc1nccnc1/C=C/C(=O)N1CCC=CC1=O` showed a solubility of 0.0482 mg/mL (≈ 198 µM). Moreover, the negative logarithm of the IC50 (pIC50) with HCT-116 [4] is 5.05. Also, the outcome in the data set with HCT-116 [2], in the data set on A549 and with K562 was Active.

On to `Cc1cnc(/C=C/C(=O)N2CCC=CC2=O)cn1`, for which the concentration in solution in [1] (solubility) was 0.0479 mg/mL (≈ 197 µM). The negative logarithm of the IC50 (pIC50) with HCT-116 [4] was 5.10. Further, the result with HCT-116 [2], with A549 and with K562 was Active.

`O=C1C=CCCN1C(=O)/C=C/c1cnccn1` returned a solubility in data set [1] of 0.0598 mg/mL (≈ 261 µM). Moreover, in the data set on HCT-116 [4], the pIC50 is 5.50. Moreover, the outcome in the data set on HCT-116 [2], in the data set with A549 and in the data set on K562 was Active.

On to `O=C1C=CCCN1C(=O)/C=C/c1ccncc1`, for which the solubility in [1] stood at 0.0462 mg/mL (≈ 202 µM). The negative logarithm of the IC50 (pIC50) in the data set on HCT-116 [4] was 5.15. Moreover, the result in the data set with HCT-116 [2], in the data set on A549 and in the data set on K562 was Active.

For `O=C1C=CCCN1C(=O)/C=C/c1cnc2ccccc2c1`, the concentration in solution in [1] (solubility) came to 0.00195 mg/mL (≈ 7.01 µM). In addition, the negative logarithm of the IC50 (pIC50) in the data set with HCT-116 [4] is 5.09. In addition, the outcome in the data set with HCT-116 [2], with A549 and in the data set on K562 was Active.

`O=C1C=CCCN1C(=O)/C=C/c1ccccn1` showed a solubility in [1] of 0.0404 mg/mL (≈ 177 µM).

Consider `O=C(/C=C/c1ccc2ccccc2n1)N1CCC=C(Cl)C1=O`, for which the pIC50 in the data set on HCT-8 was 5.75; in the data set with HCT-116 [4], 6.33; in the data set with HT-29 it was 6.04; in data set [6] it was 4.29. The compound also displayed a solubility in data set [5] of 1.99 mg/mL (≈ 6370 µM). Moreover, the outcome with HCT-116 [2] and in the data set with HCT-116 [7] was Active. Moreover, the Activity entry in data set [8] is on record as “Non-Toxic”; with HCT-116 [3] it was 52%; with Mus musculus [9], “Non-Toxic”; in the data set with Mus musculus [10], “Non-Toxic”; in the data set on Mus musculus [11] it was “Non-Toxic”; in the data set with Mus musculus [12], “Non-Toxic”. For the same compound, the Activity result with Mus musculus [13], in the data set on Mus musculus [14], with Mus musculus [15], in the data set on Mus musculus [16] and with Mus musculus [17] was “Non-Toxic” in each case.

Compound `O=C1C=CCCN1C(=O)/C=C/c1cccnc1` registered a solubility in [1] of 0.0453 mg/mL (≈ 198 µM).

Compound `O=C1C=CCCN1C(=O)/C=C/c1ccc2ccccc2n1` yielded a solubility in [1] of 0.00241 mg/mL (≈ 8.66 µM). Besides, the pIC50 with HCT-116 [4] was 6.03. The outcome in the data set with HCT-116 [2], with A549 and in the data set with K562 was Active.

Source of the values: ChEMBL document CHEMBL4190248, “Synthesis and evaluation of N-heteroaromatic ring-based analogs of piperlongumine as potent anticancer agents” (Eur J Med Chem, 2017).
